For eleven compounds, IC50, MIC and selectivity ratio results are on record in ChEMBL document CHEMBL1157051, “New dioxazole derivatives: Synthesis and effects on the growth of Entamoeba histolytica and Giardia intestinalis” (Eur J Med Chem, 2010).

In brackets after ≈: the same amount, converted by molar mass.

The test system of one series is Vero. Kind of series: Cytotoxicity against african green monkey Vero cells after 72 hrs by SRB assay. The format is cell-based. Particulars: Chlorocebus sabaeus. The essentials:
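Vero (ATCC CCL-81) at 10⁵ cells/mL in Eagle's MEM with heat-inactivated FBS and 1 mM sodium pyruvate. Samples at maximum final concentration […]; 0.05% DMSO negative control. 72 h at 37 °C, 5% CO₂. Viability by sulphorhodamine B assay; cytotoxic defined as IC50 below the 180 cutoff.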

The test system of another series is Entamoeba histolytica. Nature of the series: Antiamoebic activity against Entamoeba histolytica HM-1:IMSS trophozoites after 72 hrs by microdilution technique. It counts as functional, organism-based. The essentials:
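HM1:IMSS trophozoites in TYIS-33 medium, detached by chilling on ice; 1.7 × 10⁴ organisms/well. Samples in DMSO (final ≤0.1%), diluted in medium. Plates gassed with nitrogen 10 min, incubated 37 °C for 72 h. Washed in warm 0.9% NaCl, methanol-fixed, eosin-stained, dye released with 0.1 N NaOH, OD 490 nm. IC50 from linear regression of % inhibition vs log dose; triplicate.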

In the next series the test system is Giardia intestinalis. Nature of the series: Antigiardial activity against Giardia intestinalis Thai trophozoites after 24 hrs by inverted microscopic analysis. The format is functional. Particulars: Giardia duodenalis.
Series [1] is described as follows: Safety index, ratio of IC50 for african green monkey Vero cells to IC50 for Entamoeba histolytica HM-1:IMSS. It counts as toxicity, cell-based. Particulars: read-out: Ratio IC50.

Take `O=[N+]([O-])c1ccc(C2=NOC(c3ccccc3)O2)s1` (stereo not given): the IC50 is < 180 µM with Vero and 9.97 µM with Entamoeba histolytica. The compound also yielded an MIC against Giardia intestinalis of 5.65 µM (≈ 1.56 µg/mL).
For the compound `COc1ccc(C2ON=C(c3ccc(C)cc3)O2)cc1` (stereo not given), the IC50 with Vero is > 180 µM; in the series on Entamoeba histolytica it was 1.8 µM. In addition, the selectivity ratio in series [1] is > 100. For the same compound, the MIC in the series on Giardia intestinalis is > 1500 µM.
In the case of `O=[N+]([O-])c1ccc(C2=NOC(c3ccccc3O)O2)s1` (stereo not given), the IC50 was < 180 µM in the series with Vero and 2.64 µM with Entamoeba histolytica. In the series on Giardia intestinalis, this compound returned an MIC of 5.33 µM (≈ 1.56 µg/mL).
On to `Cc1ccc(C2=NOC(C)(c3ccc(Cl)cc3)O2)cc1` (stereo not given), for which the IC50 in the series on Entamoeba histolytica came out at 7.3 µM. Besides, the MIC against Giardia intestinalis was > 1500 µM.
Take `Cc1ccc(C2=NOC(C)(c3ccccc3)O2)cc1` (stereo not given): the half-maximal inhibitory concentration (IC50) is > 180 µM in the series with Vero and 1.8 µM with Entamoeba histolytica. Further, the selectivity ratio in series [1] was > 100. The MIC with Giardia intestinalis was > 1500 µM.
As to `COc1ccc(C2ON=C(c3ccc([N+](=O)[O-])s3)O2)cc1` (stereo not given), the IC50 in the series with Vero is < 180 µM; in the series on Entamoeba histolytica, 1.6 µM. In the series with Giardia intestinalis, this compound showed an MIC of 20.4 µM (≈ 6.25 µg/mL).
In the same order, the values of `CC1(c2ccccc2)ON=C(c2ccc([N+](=O)[O-])s2)O1` (stereo not given) are < 180 µM, 3.77 µM and 10.8 µM (≈ 3.13 µg/mL).
Take `CC1(c2ccc(Cl)cc2)ON=C(c2ccc([N+](=O)[O-])s2)O1` (stereo not given): the IC50 with Vero was < 180 µM; in the series on Entamoeba histolytica, 6.1 µM. This compound also gave an MIC in the series on Giardia intestinalis of 4.55 µM (≈ 1.48 µg/mL).
Take `Cc1ccc(C2=NOC(c3ccccc3)O2)cc1` (stereo not given): in the series with Entamoeba histolytica, inhibition was half-maximal at 7.82 µM (IC50). Also, the MIC against Giardia intestinalis is > 1500 µM.
In the same order, the values of `Cc1ccc(C2=NOC(c3ccccc3O)O2)cc1` (stereo not given) are 8.61 µM and > 1500 µM.
Turning to `Cc1ncc([N+](=O)[O-])n1CCO` [METRONIDAZOLE], the minimal inhibitory concentration (MIC) in the series with Giardia intestinalis is 14.6 µM (≈ 2.5 µg/mL).

What is called IC50 is the concentration that gives 50% inhibition. As a reminder, the MIC is the smallest concentration in the dilution series that meets the test's criterion for growth inhibition.
